High-throughput results as filed in PubChem BioAssay.
MEKK2mut PB1 HTS: signal of MEK5 binding to mutant human MEKK2 PB1 domain; bead flow cytometry, Alexa488-MEK5 binding to MEKK2 mutant; percent response, % at 10 µM; 0.35% of 290,000 active; AID 1530; in the data active = percent response above about 24%, passing the limit was not always enough
UBC13 inh: inhibitors of human UBC13 polyubiquitin chain formation; TR-FRET; inhibition, % at 20 µM; 0.47% of 330,000 active; AID 485273; in the data active = inhibition above about 45%, passing the limit was not always enough
Apaf1 inhib: human Apaf-1 inhibition; O14727; reconstituted apoptosome caspase-3 activity, DEVD-Rh110 fluorescence; inhibition, % at 20 µM; 0.71% of 330,000 active; active = inhibition of at least 40% at 20 µM;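 also: plate controls were DMSO wells for no effect and DEVD-CHO caspase inhibitor wells for full effect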
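Material: cell-free apoptosome with Apaf-1, procaspase-3 and caspase-9; Buffer or medium: Hepes pH 7.5 with detergent and BSA; Reagent: cytochrome c trigger plus (Z-DEVD)2-Rh110 caspase-3 substrate; Times: compound with Apaf-1, dATP, procaspase-3 30 min, then 50 min reaction, room temperature; Technique: Rh110 fluorescence intensity.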
PREPL inh: inhibitors of human prolyl oligopeptidase-like enzyme PREPL; recombinant PREPL, fluorescence polarization activity-based probe; inhibition, % at 5.96 µM; 0.68% of 320,000 active; in the data active = inhibition above about 43%;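 also: 0% = enzyme with DMSO and 100% = wells lacking enzyme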
Target sequence (Q4J6C6 whole entry, looked up): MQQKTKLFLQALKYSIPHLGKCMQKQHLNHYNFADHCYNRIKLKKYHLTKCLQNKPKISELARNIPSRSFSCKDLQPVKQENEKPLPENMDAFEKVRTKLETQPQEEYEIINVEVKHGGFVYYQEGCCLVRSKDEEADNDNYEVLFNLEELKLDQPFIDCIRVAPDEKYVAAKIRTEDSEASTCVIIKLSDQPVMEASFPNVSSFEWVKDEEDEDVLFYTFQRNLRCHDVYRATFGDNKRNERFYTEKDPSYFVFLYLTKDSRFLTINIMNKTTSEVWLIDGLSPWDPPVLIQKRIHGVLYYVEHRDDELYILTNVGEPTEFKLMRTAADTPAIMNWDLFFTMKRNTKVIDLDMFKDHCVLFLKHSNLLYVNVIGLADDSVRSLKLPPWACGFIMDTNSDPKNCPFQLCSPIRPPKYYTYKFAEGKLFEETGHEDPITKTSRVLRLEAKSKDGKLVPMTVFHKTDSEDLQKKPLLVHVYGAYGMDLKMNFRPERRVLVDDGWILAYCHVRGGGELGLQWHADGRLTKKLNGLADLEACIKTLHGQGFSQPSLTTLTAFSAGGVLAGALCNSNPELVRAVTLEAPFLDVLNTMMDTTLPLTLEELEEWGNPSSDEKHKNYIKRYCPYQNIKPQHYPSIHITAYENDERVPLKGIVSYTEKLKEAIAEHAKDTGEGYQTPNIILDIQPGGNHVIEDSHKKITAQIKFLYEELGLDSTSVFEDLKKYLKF
MEKK2 WT-MEK5: raises or lowers MEK5 binding to wildtype human MEKK2 PB1 domain. Q9Y2U5. bead flow cytometry, Alexa488-MEK5 binding to MEKK2 WT; actives lie on both sides. binding response (% of control), % at 10 µM. 1.1% of 290,000 active. AID 1531; in the data active = binding response below about 67% or above about 130%
MEKK3 PB1 HTS: MEKK3-MEK5 PB1 interaction, increase or decrease; bead-based flow cytometry, Alexa488-MEK5 binding to MEKK3; actives lie on both sides; 0 = blocked by unlabeled MEK5, 100 = vehicle; binding response (% of control), % at 10 µM; 1.4% of 290,000 active; AID 1529;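 active = binding response more than 3 SD above or below the average of its plate-row segment, actives on both sides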;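 also: Alexa488 bead fluorescence after subtracting the streptavidin-only scavenger bead signal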
MEKK2wt confirm: raises or lowers MEK5 binding to wildtype human MEKK2, retest | binding response (% of control), % at 10 µM | bead flow cytometry, Alexa488-MEK5 binding to MEKK2 WT; actives lie on both sides | 2.4% of 5,900 active | AID 1892 | shares compounds with MEKK3 PB1 HTS; in the data active = binding response below about 16% or above about 210%; inactive = in between
MEKK2mut confirm: signal of MEK5 binding to mutant human MEKK2, retest; shares compounds with MEKK3 PB1 HTS; bead flow cytometry, Alexa488-MEK5 binding to MEKK2 mutant; percent response, % at 10 µM; 2% of 5,900 active; AID 1893; in the data active = percent response mostly above about 71%, no sharp cut-off; inactive = mostly below about 38%;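 also: higher means compound restores mutant binding toward wildtype level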
MEKK3-MEK5 inh: MEKK3-MEK5 PB1 inhibition, single concentration confirmation; shares compounds with MEKK3 PB1 HTS; bead flow cytometry, Alexa488-MEK5 binding to MEKK3; hits give low values; binding response (% of control), % at 10 µM; 1.8% of 5,900 active; AID 1894;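 active = binding response below 72% of control, or above a set upper limit, though filed actives all read lower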;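 also: 100% = DMSO only wells and 0% = binding blocked by excess unlabeled MEK5; lower values mean stronger disruption of MEK5 binding to MEKK3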
* marks the source's active call; other numbers are inactive results; · = not tested or not shown; [ ] = dose if it differs, or a comment. Compounds with a hit are over-represented: about 3.1% of the library has one in this group of screens.

SMILES | MEKK2mut PB1 HTS | UBC13 inh | Apaf1 inhib | PREPL inh | MEKK2 WT-MEK5 | MEKK3 PB1 HTS | MEKK2wt confirm | MEKK2mut confirm | MEKK3-MEK5 inh
COc1ccc(OC)c(NC(=O)CC2SC(=Nc3ccc(F)cc3)N(CCC3=CCCCC3)C2=O)c1 (centres undefined) | 0.0 | 2.4 | 3.6 | -2.5 | 102.0 | 139.0* | 81.0 | -44.0 | 83.0
CC(C)(CO)NC(=O)C(Cc1ccccc1)N1C(=O)c2ccccc2C1=O (centres undefined) | 5.0 | 6.0 | -8.9 | 1.2 | 101.0 | 104.0 | · | · | ·
CCN(CC)S(=O)(=O)c1cc(C)c(C)cc1Br | -4.0 | 7.4 | 0.6 | -5.2 | 71.0*[inhibitor] | 61.0*[inhibitor] | 103.0 | 3.0 | 103.0
COc1cc(/C=N/NC(=O)C[n+]2ccccc2)cc(OC)c1OC | 1.0 | 4.4 | -0.6 | -1.6 | 99.0 | 98.0 | · | · | ·
O=C(O)C1=CC(=C(c2ccc(O)c(C(=O)O)c2)c2ccc(O)c(C(=O)O)c2)C=CC1=O | · | · | · | 79.7* | · | · | · | · | ·
CCN(CC)CCCN(C(=O)c1ccc(OC)cc1)c1nc(-c2ccc(OC)cc2)cs1 | 20.0 | 14.3 | 8.2 | -18.8 | 165.0* | 95.0 | 153.0 | 30.0 | 108.0
Cc1ccc(CN2CCNC(=O)C2CC(=O)NC2CCCCCC2)cc1 (centres undefined) | 24.0* | -1.1 | 25.7 | -4.3 | 127.0 | 108.0 | 143.0 | 36.0 | 107.0
Cc1cccc(NC(=O)CN(C)C(=O)C2CCCC2)c1C | · | -6.5 | 6.1 | 10.6 | · | · | · | · | ·
COc1ccc(O)c(/C=C(\C#N)C(=O)Nc2ccccn2)c1 | 1.0 | 1.6 | 1.8 | · | 99.0 | 98.0 | · | · | ·
CCOc1ccc(OCC(=O)Nc2ccc(OC)cc2[N+](=O)[O-])cc1 | -22.0 | 7.2 | -12.2 | 1.6 | 51.0 | 37.0*[inhibitor] | 101.0 | 1.0 | 101.0
O=C(NC(Nc1ccc(F)cc1)(C(F)(F)F)C(F)(F)F)c1cccnc1 | -1.0 | -5.7 | -5.8 | 5.8 | 93.0 | 53.0*[inhibitor] | 106.0 | 6.0 | 104.0
FC(F)Sc1ccc(NC(=S)NC2CCC(NC(=S)Nc3ccc(SC(F)F)cc3)CC2)cc1 (centres undefined) | 9.0 | -6.4 | 11.9 | 6.8 | 145.0* | 112.0 | 131.0 | 12.0 | 104.0
O=C(O)/C=C/C(=O)N1CCN(c2cccc(Cl)c2)CC1 | 1.0 | 4.3 | -2.9 | 6.7 | 116.0 | 129.0* | 111.0 | 6.0 | 104.0
S=C(NC1CCCCC1)N(CCc1ccccc1)CCc1ccccc1 | 51.0* | 5.6 | 2.9 | -8.5 | 125.0 | 107.0 | 108.0 | 0.0 | 101.0
N=C(N)SCP(=O)(c1ccccc1)c1ccccc1 | -19.0 | 10.0 | -17.1 | -3.6 | 94.0 | 91.0 | · | · | ·
CS(=O)(=O)N(CC(=O)N1CCc2ccccc2C1)c1ccc(Cl)cc1F | 2.0 | · | · | · | 99.0 | 101.0 | · | · | ·
S=c1[nH]nc(COc2ccc(Cl)cc2)n1Cc1ccco1 | 6.0 | -1.5 | 0.9 | -8.5 | 126.0 | 155.0* | 105.0 | 2.0 | 103.0
Nc1nc(Nc2ccc(Cl)cc2)nc2ccccc12 | 8.0 | 12.8 | 9.2 | 6.8 | 126.0 | 103.0 | · | · | ·
CCCCC(CC)Cn1c(N)c(C#N)c2nc3ccccc3nc21 (centres undefined) | 54.0* | 0.9 | 33.8 | 8.7 | 183.0* | 118.0 | 100.0 | -1.0 | 105.0
Cc1nc2ncccn2c1-c1csc(NCc2ccco2)n1 | -6.0 | -4.0 | 2.2 | 40.3 | 90.0 | 89.0 | · | · | ·
COc1cccc(NC(=S)NCc2ccc3c(c2)cc(C)n3C)c1 | -14.0 | · | · | · | 86.0 | 84.0 | · | · | ·
CCOC(=O)N1CCN(c2c(N3CCN(c4ccccc4F)CC3)c(=O)c2=O)CC1 | -5.0 | 16.0 | -9.7 | 0.7 | 82.0 | 72.0*[inhibitor] | 75.0 | -23.0 | 70.0*
O=C(OCCOc1ccc(Br)cc1)c1ccc(Cl)c(S(=O)(=O)N2CCOCC2)c1 | · | -2.4 | 14.8 | 24.9 | · | · | · | · | ·
O=C(c1ccccc1)N(Cc1ccco1)C1CCS(=O)(=O)C1 (centres undefined) | 4.0 | -0.6 | -1.5 | -1.6 | 103.0 | 101.0 | · | · | ·
COc1cc(CC(=O)OCC(=O)Nc2cc([N+](=O)[O-])ccc2Cl)cc(OC)c1OC | 9.0 | 3.9 | -5.1 | -1.4 | 58.0*[inhibitor] | 97.0 | 90.0 | -6.0 | 97.0
SMILES | MEKK2mut PB1 HTS | UBC13 inh | Apaf1 inhib | PREPL inh | MEKK2 WT-MEK5 | MEKK3 PB1 HTS | MEKK2wt confirm | MEKK2mut confirm | MEKK3-MEK5 inh
O=C(C[C@H]1C/C=C\CC[C@H](Cc2ccc(F)cc2)C(=O)OC[C@@H]2CCCN2C1=O)N[C@H](CO)Cc1ccccc1 | · | 12.3 | 19.1 | 20.9 | · | · | · | · | ·
CC(C)C(NC(=O)CNC(=O)OC(C)(C)C)C(=O)NCc1ccc(Cl)cc1 (centres undefined) | -18.0 | -1.3 | -5.1 | -0.3 | 48.0*[inhibitor] | 88.0 | 104.0 | -3.0 | 98.0
Cc1[nH]c2ccccc2c1C(=O)CN1CCCCC1CCO (centres undefined) | -24.0 | 2.0 | -2.4 | -3.0 | 63.0 | 44.0*[inhibitor] | 114.0 | 7.0 | 105.0
COc1ccc(/C(=C/c2ccc(OC(F)F)c(OC)c2)C(=O)O)cc1OC | 0.0 | -21.2 | 13.9 | 14.5 | 105.0 | 128.0* | 104.0 | 2.0 | 100.0
O=C(N/C(=C\c1cccs1)C(=O)N1CCOCC1)c1cccs1 | -5.0 | -2.5 | -3.6 | 12.9 | 96.0 | 100.0 | · | · | ·
CCOC(=O)c1c(C)n(C)c2cc(-c3ccc(C)cc3)c(O)cc12 | 0.0 | -8.8 | -0.9 | 11.3 | 105.0 | 131.0* | 103.0 | 1.0 | 103.0
CCCn1c2ccccc2c2nnc(SCc3[nH]c(=O)[nH]c3C(=O)CCCCC(=O)OCC)nc21 | 8.0 | -5.4 | 14.5 | 2.5 | 107.0 | 100.0 | · | · | ·
Cc1[nH]c2ccccc2c1C(=O)C(=O)NCCC1=CCCCC1 | 0.0 | -11.0 | 3.7 | -5.4 | 104.0 | 135.0* | 98.0 | 6.0 | 102.0
c1ccc2c(c1)[nH]c1c(N3CCCC3)ncnc12 | 7.0 | -9.9 | -1.6 | 9.6 | 100.0 | 101.0 | · | · | ·
COc1ccc(N(C(=O)Cn2nnc3ccccc32)C(C(=O)NCc2ccco2)c2ccncc2)cc1 (centres undefined) | -2.0 | -1.6 | -4.9 | -2.8 | 99.0 | 100.0 | · | · | ·
Cc1cccc(C2c3[nH]c4ccccc4c3CCN2Cc2cccn2-c2ncccn2)c1 (centres undefined) | 30.0 | 7.9 | 10.4 | -7.9 | 149.0* | 110.0 | 109.0 | 5.0 | 102.0
O=C(CN1CC(c2ccccc2)CC1=O)N/N=C/c1cc(Br)ccc1O (centres undefined) | 0.0 | -16.0 | 12.5 | 12.3 | 106.0 | 141.0* | 97.0 | -10.0 | 100.0
